Calls of active or inactive are those of the source. The rule behind the calls is not given here.
What was measured:
[1] = target: Cannabinoid receptor 2 (Homo sapiens, UniProt P34972); test: Displacement of [3H]WIN-55212-2 from human CB2 receptor expressed in CHO-K1 cells by liquid scintillation counting; format: cell-based
[2] = target: T1, Cannabinoid receptor 1 (Rattus norvegicus, UniProt P20272); test: Displacement of [3H]WIN-55212-2 from CB1 receptor in rat cerebellar membrane by liquid scintillation counting; format: cell membranes, Cerebellum
T1 sequence (P20272 whole entry): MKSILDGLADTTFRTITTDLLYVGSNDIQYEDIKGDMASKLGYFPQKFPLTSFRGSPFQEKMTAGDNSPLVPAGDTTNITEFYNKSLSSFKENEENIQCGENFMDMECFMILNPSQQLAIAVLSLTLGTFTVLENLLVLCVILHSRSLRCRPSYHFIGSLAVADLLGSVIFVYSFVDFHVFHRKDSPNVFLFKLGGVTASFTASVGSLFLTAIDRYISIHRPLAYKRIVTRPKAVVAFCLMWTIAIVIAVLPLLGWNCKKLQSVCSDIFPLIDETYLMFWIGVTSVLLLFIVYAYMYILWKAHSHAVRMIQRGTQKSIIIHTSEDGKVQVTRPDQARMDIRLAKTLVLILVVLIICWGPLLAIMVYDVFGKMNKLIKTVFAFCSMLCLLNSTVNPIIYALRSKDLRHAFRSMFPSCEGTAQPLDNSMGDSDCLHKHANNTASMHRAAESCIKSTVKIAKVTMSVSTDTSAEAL

[3] = test system: Mus musculus; test: Antiobesity activity in ob/ob mouse assessed as reduction of food intake at 20 mg/kg, ip once daily for 2 weeks; format: functional, organism-based; set-up: dose 20 mg/kg
[4] = test system: Mus musculus; test: Antianalgesic activity in Swiss mouse assessed as inhibition of (R)-methanandamide-induced analgesic effect at 2 mg/kg, ip administered 30 mins before (R)-methanandamide challenge measured for 45 mins by formalin planter test; format: functional, organism-based; set-up: dose 2 mg/kg
Summary of the method: (§1)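 Formalin test in mice. Inject 10 μL of 5% formaldehyde (vehicle: saline/5% PEG-400/5% Tween-80) into the plantar paw, with (R)-methanandamide dissolved in the formalin. Give the antagonist i.p. 30 min before formalin. A blinded observer scores paw licking and biting for 45 min (phase I 0-15 min, phase II 15-45 min).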

[5] = test system: Mus musculus; test: Inhibition of WIN-55212-2-induced hypothermia in Swiss mouse assessed as change in body temperature at 2 mg/kg ip administered 30 mins before WIN-55212-2 challenge; format: functional, organism-based; set-up: dose 2 mg/kg
Summary of the method: (§2)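 Mice dosed i.p. Rectal temperature taken with a digital probe and reported as change from baseline.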

[6] = test system: Mus musculus; test: Inhibition of WIN-55212-2-induced catalepsy in Swiss mouse at 5 mg/kg ip administered 30 mins before WIN-55212-2 challenge measured after 30 mins by ring catalepsy test; format: functional, organism-based; set-up: dose 5 mg/kg
Summary of the method: (§3)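 Mice dosed i.p. Ring test scored by a blinded observer as total time cataleptic during a 3-min observation.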

[7] = test system: Mus musculus; test: Antiobesity activity in ob/ob mouse assessed as reduction of body weight gain at 20 mg/kg, ip once daily for 2 weeks; format: functional, organism-based; set-up: dose 20 mg/kg
[8] = test system: Mus musculus; test: Antianalgesic activity in Swiss mouse assessed as inhibition of (R)-methanandamide-induced analgesic effect at 20 mg/kg, ip administered 30 mins before (R)-methanandamide challenge measured for 45 mins by formalin planter test; format: functional, organism-based; set-up: dose 20 mg/kg; summary of the method: as §1
[9] = target: Cannabinoid receptor 1 (Rattus norvegicus) (UniProt P20272); test: Antagonist activity at CB1 receptor in rat cerebellar membrane by [35S]GTPgammaS binding assay; format: functional, cell membranes; conditions: Cerebellum
Cannabinoid receptor 1 (Rattus norvegicus), sequence (P20272 whole entry): as above
Summary of the method: (§4)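 Rat cerebellar membranes (20 μg) from freshly dissected cerebella. Incubate 90 min at 30 °C with 0.05 nM [35S]GTPγS and graded compound concentrations, in 20 mM Tris pH 7.4 with 5 mM MgCl2, 0.1 M NaCl, 30 μM GDP, adenosine deaminase, 0.02% BSA and PMSF. Run ± 10 μM WIN-55212-2. Stop by centrifugation at 4 °C, wash the pellet, and count by liquid scintillation.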

[10] = Drug level in Swiss mouse white adipose tissue at 20 mg/kg, ip after 15 mins; format: ADME, organism-based; set-up: dose 20 mg/kg, route intraperitoneal; conditions: in vivo, 0.25 h
Summary of the method: (§5)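 Mice dosed i.p. Blood and snap-frozen tissue are extracted in CH3OH:CHCl3:H2O and analysed by LC/MS on a cyano column with a water/methanol gradient containing acetic acid and ammonium acetate, at 0.4 mL/min.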

[11] = test system: Mus musculus; test: Effect on motor activity in Swiss mouse assessed as number of light beam interruptions projecting across each cage at 20 mg/kg, ip; format: functional, organism-based; set-up: dose 20 mg/kg
Summary of the method: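 Male Swiss mice in the automated cages, dosed i.p. in saline/PEG-400/Tween-80 vehicle. Activity is counted as light-beam interruptions, recorded at the same time as feeding.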

[12] = test system: Mus musculus; test: Anorexic activity in Swiss mouse assessed as reduction of food intake at 20 mg/kg, ip administered 30 mins before dark onset after 24 hrs; format: functional, organism-based; set-up: dose 20 mg/kg
Summary of the method: (§6)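 Male Swiss mice (20-25 g) housed singly in automated feeding cages after 4 days of habituation. Dose i.p. in saline/10% PEG-400/10% Tween-80 before dark onset. Weight of food removed is logged continuously and expressed as food per kg body weight.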

[13] = test system: Mus musculus; test: Inhibition of WIN-55212-2-induced catalepsy in Swiss mouse at 20 mg/kg ip administered 30 mins before WIN-55212-2 challenge measured after 30 mins by ring catalepsy test; format: functional, organism-based; set-up: dose 20 mg/kg; summary of the method: as §3
[14] = target: Cannabinoid receptor 2 (Mus musculus) (UniProt P47936); test: Agonist activity at mouse CB2 receptor expressed in HEK293 cells assessed as inhibition of isoproterenol-induced cAMP accumulation at 1 uM by radioimmunoassay; format: functional, cell-based
Cannabinoid receptor 2 (Mus musculus), sequence (P47936 whole entry): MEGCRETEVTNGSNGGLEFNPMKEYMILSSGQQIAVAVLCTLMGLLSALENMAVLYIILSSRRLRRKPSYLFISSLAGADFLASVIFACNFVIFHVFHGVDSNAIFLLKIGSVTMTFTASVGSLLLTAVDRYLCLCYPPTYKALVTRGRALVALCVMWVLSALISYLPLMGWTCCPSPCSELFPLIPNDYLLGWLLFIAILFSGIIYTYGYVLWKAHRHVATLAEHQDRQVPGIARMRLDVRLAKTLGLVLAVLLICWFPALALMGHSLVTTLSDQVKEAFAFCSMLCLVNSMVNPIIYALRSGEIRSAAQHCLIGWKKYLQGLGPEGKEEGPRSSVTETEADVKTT
Summary of the method: (§7)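 Stably transfected HEK cells carrying mouse CB2. Rinse in HEPES buffer (15 min), preincubate with IBMX 10 mM (15 min), then incubate with IBMX ± isoproterenol 10 μM (15 min), all at 37 °C in a shaking bath. Cannabinoid is present in both the preincubation and the incubation.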

[15] = Lipophilicity, log P of the compound; format: physicochemical; conditions: octanol/water
[16] = target: T1, Cannabinoid receptor 1; test: Antagonist activity at CB1 receptor in rat cerebellar membrane assessed as inhibition of WIN-55212-2-induced [35S]GTPgammaS binding by liquid scintillation counting; format: functional, cell membranes, Cerebellum; summary of the method: as §4
[17] = Plasma concentration in Swiss mouse at 20 mg/kg, ip after 30 mins; format: ADME, organism-based; set-up: dose 20 mg/kg, route intraperitoneal; conditions: read-out: Cmax; summary of the method: as §5
[18] = test system: Mus musculus; test: Inhibition of WIN-55212-2-induced hypothermia in Swiss mouse assessed as change in body temperature at 20 mg/kg ip administered 30 mins before WIN-55212-2 challenge; format: functional, organism-based; set-up: dose 20 mg/kg; summary of the method: as §2
[19] = target: Cannabinoid receptor 2 (Mus musculus) (UniProt P47936); test: Agonist activity at mouse CB2 receptor expressed in HEK293 cells assessed as cAMP accumulation at 1 uM by radioimmunoassay; format: functional, cell-based; summary of the method: as §7
[20] = test system: Mus musculus; test: Anorexic activity in Swiss mouse assessed as reduction of food intake at 5 mg/kg, ip administered 30 mins before dark onset after 24 hrs; format: functional, organism-based; set-up: dose 5 mg/kg; summary of the method: as §6

Cannabinoid receptor 2, sequence (P34972 whole entry): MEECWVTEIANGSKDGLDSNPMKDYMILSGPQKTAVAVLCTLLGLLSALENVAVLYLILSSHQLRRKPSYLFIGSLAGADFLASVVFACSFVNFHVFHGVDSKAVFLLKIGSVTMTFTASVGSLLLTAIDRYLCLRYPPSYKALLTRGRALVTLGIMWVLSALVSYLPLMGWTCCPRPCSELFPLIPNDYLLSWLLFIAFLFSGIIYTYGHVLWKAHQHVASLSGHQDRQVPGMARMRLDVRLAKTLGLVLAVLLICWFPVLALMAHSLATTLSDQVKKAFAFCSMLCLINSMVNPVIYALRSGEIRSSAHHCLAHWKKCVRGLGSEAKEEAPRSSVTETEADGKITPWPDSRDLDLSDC

Cc1c(C(=O)NC2C3CC4CC(C3)CC2C4)cc(-c2ccccc2)n1Cc1ccc(Cl)cc1 (configuration not stated)
IC50 [1]: 11 nM | IC50 [2]: 70 nM

Cc1c(C(=O)NC2C3CC4CC(C3)CC2C4)c(Br)c(-c2ccccc2)n1Cc1ccc(Cl)cc1 (configuration not stated)
IC50 [1]: 123 nM | IC50 [2]: > 1000 nM

Cc1c(C(=O)NN2CCCCC2)cc(-c2ccccc2)n1Cc1ccc(Cl)cc1
IC50 [1]: > 1000 nM | IC50 [2]: > 1000 nM

Cc1c(C(=O)NN2CCCCC2)nn(-c2ccc(Cl)cc2Cl)c1-c1ccc(Cl)cc1
Activity [3]: Active | Activity [4]: Active | Activity [5]: Active | Activity [6]: Active

Cc1c(C(=O)NC2CC3CCC2C3)cc(-c2ccccc2)n1Cc1ccc(Cl)cc1 (configuration not stated)
IC50 [1]: 420 nM | IC50 [2]: > 1000 nM

Cc1c(C(=O)c2ccccc2)cc(-c2ccccc2)n1Cc1ccc(Cl)cc1
IC50 [1]: 498 nM | IC50 [2]: > 1000 nM

Cc1c(C(=O)c2ccccc2)c(N)c(-c2ccccc2)n1Cc1ccc(Cl)cc1
Activity [7]: Active | Activity [8]: Active | Activity [9]: inactive | Cmax [10]: 42 nmol/g | Activity [11]: inactive | Activity [12]: inactive | Activity [13]: inactive | IC50 [1]: 41 nM | Activity [14]: 14.3 pmol | logP [15]: 6.39 | EC50 [16]: 4900 nM | concentration at 0.5 h [17]: 596 nM | Activity [18]: inactive | Activity [19]: 5.9 pmol | Activity [20]: inactive | IC50 [2]: 313 nM

Cc1[nH]c(-c2ccccc2)c(N)c1C(=O)c1ccccc1
IC50 [1]: > 1000 nM | IC50 [2]: > 1000 nM

Reference: ChEMBL document CHEMBL1143356, “Synthesis and characterization of a peripherally restricted CB1 cannabinoid antagonist, URB447, that reduces feeding and body-weight gain in mice” (Bioorg Med Chem Lett, 2009)
